Experimental data published in ChEMBL document CHEMBL1136952, “Inhibition of staphyloxanthin virulence factor biosynthesis in Staphylococcus aureus: in vitro, in vivo, and crystallographic results” (J Med Chem, 2009).

Experiments:
[1] = molecular target: T1, 4,4'-diapophytoene synthase (Staphylococcus aureus, UniProt A9JQL9); experiment: Inhibition of Staphylococcus aureus histidine tagged dehydrosqualene synthase expressed in Escherichia coli BL21 (DE3) cells by continuous spectrophotometric assay
T1 sequence (A9JQL9 whole entry): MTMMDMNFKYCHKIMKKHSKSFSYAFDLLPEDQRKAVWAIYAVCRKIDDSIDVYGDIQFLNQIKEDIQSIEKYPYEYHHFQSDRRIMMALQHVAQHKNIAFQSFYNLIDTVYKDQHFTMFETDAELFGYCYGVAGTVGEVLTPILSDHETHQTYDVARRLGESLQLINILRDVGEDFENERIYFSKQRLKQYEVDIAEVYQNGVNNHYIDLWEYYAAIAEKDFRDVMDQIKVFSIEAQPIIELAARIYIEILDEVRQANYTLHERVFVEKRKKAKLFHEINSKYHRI
Method in brief: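 His-tagged CrtM purified on Ni-NTA. Compounds were preincubated with 2 μg enzyme for 30 min at 20 °C. Phosphate release was followed continuously by a coupled spectrophotometric assay. IC50 came from a dose-response fit, and Ki was derived from IC50, substrate concentration and the CrtM kinetic constant.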

Staphylococcus aureus = experiment: Inhibition of staphyloxanthin biosynthesis in Staphylococcus aureus isolate Pig1 after 72 hrs by spectrophotometry; type: functional, organism-based; details: isolate Pig1, PIG1, 72 h
Method in brief: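 Bacteria were grown in Todd-Hewitt broth with compound for 72 h, in duplicate. Cells were then centrifuged and washed twice in PBS. Pigment was extracted with MeOH and read by OD at 450 nm. IC50 came from a dose-response fit of the OD data.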

Squalene synthase = molecular target: T2, Squalene synthase (Homo sapiens, UniProt P37268); experiment: Inhibition of human recombinant squalene synthase expressed in Escherichia coli cells assessed as conversion of [3H]FPP to squalene by liquid scintillation
T2 sequence (P37268 whole entry): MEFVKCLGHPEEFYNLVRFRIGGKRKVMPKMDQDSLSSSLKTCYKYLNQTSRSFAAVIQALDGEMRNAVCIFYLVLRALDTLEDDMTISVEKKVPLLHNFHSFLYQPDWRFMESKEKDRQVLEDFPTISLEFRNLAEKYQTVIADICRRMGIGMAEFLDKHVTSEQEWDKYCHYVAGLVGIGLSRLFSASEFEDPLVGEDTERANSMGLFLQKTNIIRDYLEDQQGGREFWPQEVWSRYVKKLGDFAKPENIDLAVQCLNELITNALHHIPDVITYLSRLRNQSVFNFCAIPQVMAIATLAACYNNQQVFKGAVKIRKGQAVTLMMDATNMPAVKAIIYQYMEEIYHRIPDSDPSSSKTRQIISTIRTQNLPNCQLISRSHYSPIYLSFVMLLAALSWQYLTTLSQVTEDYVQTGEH

MCF7 = experiment: Cytotoxicity against human MCF7 cells after 4 days by MTT assay; type: cell-based; details: MCF7, 96 h
Method in brief: (§1)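 Cell lines from the National Cancer Institute, grown in RPMI-1640 with 10% FBS and 2 mM L-glutamine at 37 °C, 5% CO2. Seeded 5000 cells/well with compound half-log serially diluted (0.316 mM to 0.1 pM). Incubated 4 days. Viability read by MTT. IC50 from dose-response fit of OD data.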

NCI-H460 = experiment: Cytotoxicity against human NCI-H460 cells after 4 days by MTT assay; type: cell-based; details: NCI-H460, 96 h; method in brief: as §1
SF-268 = experiment: Cytotoxicity against human SF268 cells after 4 days by MTT assay; type: cell-based; details: SF-268, 96 h; method in brief: as §1

SMILES	Ki [1] [µM]	IC50 (Staphylococcus aureus) [µM]	IC50 (Squalene synthase) [µM]	IC50 (MCF7) [µM]	IC50 (NCI-H460) [µM]	IC50 (SF-268) [µM]
CC(C)(C(=O)NCCCc1cccc(Oc2ccccc2)c1)P(=O)(O)O	0.96	> 500	0.52	> 300	> 300	> 300
O=C(CCCCc1cccc(Oc2ccccc2)c1)CP(=O)(O)O	> 7	28	20	135	191	
O=C(CP(=O)(O)O)NCCCc1cccc(Oc2ccc(Cl)c(Cl)c2)c1	0.03	0.04	0.74	> 300	> 300	> 300
O=C(CP(=O)([O-])[O-])NCCCc1cccc(Oc2ccccc2)c1.[K+].[K+]		0.008	0.53	> 300	> 300	> 300
O=C(NO)C(CCCc1cccc(Oc2ccccc2)c1)P(=O)(O)O (stereo not drawn)	4.1	4.2	0.3	> 300	> 300	> 300
O=C(CP(=O)(O)O)NCCCCc1cccc(Oc2ccccc2)c1	5.3	35	> 30	> 300	> 300	> 300
O=C(CP(=O)(O)O)OCCCc1cccc(Oc2ccccc2)c1	5.7	> 500	> 30	69	86	
O=C(CS(=O)(=O)O)NCCCc1cccc(Oc2ccccc2)c1	0.81	15	> 30	> 300	> 300	> 300
O=C(CP(=O)(O)O)N(O)CCCc1cccc(Oc2ccc(Cl)c(Cl)c2)c1	0.32	0.042	1.6	> 300	> 300	> 300
O=C(CP(=O)(O)O)N(O)CCCc1cccc(Oc2ccccc2)c1	0.32	0.11	30	> 300	> 300	> 300
CN(CCCc1cccc(Oc2ccccc2)c1)C(=O)CP(=O)(O)O	0.91	8.6	1	> 300	> 300	> 300
O=C(CP(=O)(O)O)NCCCc1cccc(Oc2ccc(Cl)cc2)c1	0.07	0.028	1.1	> 300	> 300	> 300
O=C(CP(=O)(O)O)NCCCc1ccc(-c2ccccc2)cc1	0.81	5	> 30	> 300	> 300	> 300
O=P(O)(O)CS(=O)(=O)NCCCc1cccc(Oc2ccccc2)c1	> 7	> 500	> 30	> 300	> 300	> 300
O=C(O)CC(=O)NCCCc1cccc(Oc2ccccc2)c1	> 7	200	> 30	283	306	306
O=C(CP(=O)(O)O)NCCc1cccc(Oc2ccccc2)c1	1.5	3	6.2	> 300	> 300	> 300
Cc1ccc(-c2ccc(CCCN(O)C(=O)CP(=O)(O)O)cc2)cc1	> 7	4.1	> 30	266	284	
